How the values were obtained:
[1] = test system: neurology patients / AD patients; settings: ref 1-8 of Supporting Data; cited from earlier work
[2] = biological target: human 5-HT2b receptor (Homo sapiens, UniProt P41595); assay: 5-HT2bR competitive radioligand binding, [125I]
[3] = test system: h5-HT2b and m5-HT2b; assay: Gq activation and β-arrestin-1 recruitment, statements covering both species; assay type: cell-based, human and mouse; settings: absence of an activator
Summary of the method: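 Human and mouse 5-HT2b receptors were tested in cells. Serotonin-driven Gq activation and β-arrestin-1 recruitment were read across increasing test compound concentrations. The same read-outs were taken with vehicle and no activator to capture basal (inverse agonist) activity. Data are mean ± SEM of three to four independent experiments, each in duplicate or triplicate. EC50 and Emax were derived.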

Sequence of human 5-HT2b receptor (P41595 whole entry): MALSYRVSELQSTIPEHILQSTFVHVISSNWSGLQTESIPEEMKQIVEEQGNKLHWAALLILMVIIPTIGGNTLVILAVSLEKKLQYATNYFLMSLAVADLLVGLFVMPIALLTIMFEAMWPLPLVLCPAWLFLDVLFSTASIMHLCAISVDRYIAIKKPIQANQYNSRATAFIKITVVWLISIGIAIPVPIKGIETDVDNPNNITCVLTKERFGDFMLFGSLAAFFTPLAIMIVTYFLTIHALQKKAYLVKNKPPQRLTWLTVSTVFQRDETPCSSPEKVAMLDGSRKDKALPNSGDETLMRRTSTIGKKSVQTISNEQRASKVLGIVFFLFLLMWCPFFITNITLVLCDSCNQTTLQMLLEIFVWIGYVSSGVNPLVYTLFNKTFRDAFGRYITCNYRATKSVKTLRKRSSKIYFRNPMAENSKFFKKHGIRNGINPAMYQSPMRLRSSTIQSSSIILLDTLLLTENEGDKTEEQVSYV

Row | IC50 [2] | Structure (SMILES) | Risk for cardiotoxicity, drowsiness, or weight gain [1] | Basal (constitutive) 5-HT2bR activity [3]
1 | 863 ± 8 nM | Cc1cc(-c2ccccc2)nnc1NCCN1CCOCC1 [minaprine] | low risk | 
2 |  | Cc1nc2n(c(=O)c1CCN1CCC(c3noc4cc(F)ccc34)CC1)CCCC2 [risperidone] |  | inhibited basal 5‐HT2bR
